In ChEMBL document CHEMBL1681789, “New bichalcone analogs as NF-κB inhibitors and as cytotoxic agents inducing Fas/CD95-dependent apoptosis” (Bioorg Med Chem, 2011):
Activity calls are given as the source filed them. The calls are words filed in the database; no cut-off is given here.

Tests used:
[1] = test system: BV-2; assay: Inhibition of NADPH oxidase mediated-ROS production in mouse BV2 cells; format: cell-based
In short: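 Compounds were incubated with 50 µg microglial cell homogenate for 20 min at 37 °C in the dark. Superoxide production was started with 200 µM NADPH, and chemiluminescence was followed for 30 min; the AUC represents ROS production. DPI served as positive control.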

[2] = test system: HCT-8; assay: Cytotoxicity against human HCT8 cells after 3 days; format: functional; conditions: HCT-8, 72 h
In short: (§1)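 Seeded at 1500–7500 cells/well; compounds added from DMSO-diluted stock. After 3 days, attached cells were fixed with cold 50% TCA, stained with 0.4% sulforhodamine B and read at 562 nm. EC50 is the concentration reducing growth by 50%, averaged over at least three independent determinations. Cells were grown in RPMI-1640 with […], 0.25% bicarbonate and 10% FBS.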

[3] = test system: KB; assay: Cytotoxicity against human KB cells after 3 days; format: functional; conditions: 72 h; in short: as §1
[4] = Inhibition of Nitric oxide synthase activity in mouse BV2 cells assessed as LPS-induced NO production after 24 hrs by Griess reaction; format: cell-based; conditions: BV-2, 24 h
In short: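 Murine BV2 microglia were cultured in DMEM with 5% FBS and given 1–50 µM drug with 0.5 µg/mL LPS. Nitrite accumulated in the medium over 24 h was measured by Griess reagent. IC50 values are means ± SEM from 3–6 experiments on different days using different passages.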

[5] = test system: DU-145; assay: Cytotoxicity against human DU145 cells after 3 days; format: functional; conditions: DU-145, 72 h; in short: as §1
[6] = test system: A549; assay: Cytotoxicity against human A549 cells after 3 days; format: functional; conditions: A549, 72 h; in short: as §1
[7] = test system: HCT-8; assay: Cytotoxicity against human HCT8 cells at 20 ug/ml after 3 days; format: functional, cell-based
[8] = test system: KB; assay: Cytotoxicity against human KB cells at 20 ug/ml after 3 days; format: functional, cell-based
[9] = test system: A549; assay: Cytotoxicity against human A549 cells at 20 ug/ml after 3 days; format: functional, cell-based
[10] = test system: DU-145; assay: Cytotoxicity against human DU145 cells at 20 ug/ml after 3 days; format: functional, cell-based
[11] = test system: BV-2; assay: Inhibition of NF-kappaB nuclear translocation in LPS-stimulated mouse BV2 cells at 1 uM by Western blotting; format: cell-based
[12] = test system: BV-2; assay: Reduction in iNOS protein expression in LPS-stimulated mouse BV2 cells at 1 uM by Western blotting

| IC50 [4] | Structure (SMILES) | inhibition [1] | GI50 [2] | GI50 [3] | GI50 [5] | GI50 [6] | Activity [7] | Activity [8] | Activity [9] | Activity [10] | inhibition [11] | inhibition [12] |
| --- | --- | --- | --- | --- | --- | --- | --- | --- | --- | --- | --- | --- |
| 1.6 µM | COc1cc(C(=O)/C=C/c2ccccn2)cc(CN2CCN(c3ccc(C(=O)/C=C/c4ccccn4)cc3)CC2)c1O | inactive | 0.7 µM | 3.98 µM | 1.3 µM | 1 µM |  |  |  |  |  |  |
| 1.7 µM | CC(=O)c1ccc(N2CCN(Cc3cc(C(=O)/C=C/c4ccc[nH]4)ccc3O)CC2)cc1 | inactive | 24.7 µM | 19 µM | 17.9 µM | 20.1 µM |  |  |  |  |  |  |
| 7.5 µM | Cc1ccsc1/C=C/C(=O)c1ccc(N2CCN(Cc3cc(C(=O)/C=C/c4sccc4C)ccc3O)CC2)cc1 | inactive |  |  |  |  | inactive | inactive | inactive | inactive |  |  |
| 15.9 µM | COc1cc(C(C)=O)cc(CN2CCN(c3ccc(C(C)=O)cc3)CC2)c1O | inactive |  |  |  |  | inactive | inactive | inactive | inactive |  |  |
| 2.1 µM | COc1cc(C(=O)/C=C/c2ccccc2)cc(CN2CCN(c3ccc(C(=O)/C=C/c4ccccc4)cc3)CC2)c1O | inactive | 25.8 µM | > 35.8 µM | > 35.8 µM | > 35.8 µM |  |  |  |  |  |  |
| 3.5 µM | COc1ccc(/C=C/C(=O)c2ccc(N3CCN(Cc4cc(C(=O)/C=C/c5ccc(OC)cc5)cc(OC)c4O)CC3)cc2)cc1 | inactive |  |  |  |  | inactive | inactive | inactive | inactive |  |  |
| 1.9 µM | CC(=O)c1ccc(N2CCN(Cc3cc(C(=O)/C=C/c4cccn4C)ccc3O)CC2)cc1 | inactive | > 45.1 µM | 39.1 µM | > 45.1 µM | 31.2 µM |  |  |  |  |  |  |
| 0.5 µM | COc1ccc(/C=C/C(=O)c2ccc(N3CCN(Cc4cc(C(=O)/C=C/c5ccc(OC)cc5)ccc4O)CC3)cc2)cc1 | inactive |  |  |  |  | inactive | inactive | inactive | inactive | Active | Active |
| 1.9 µM | O=C(/C=C/c1cccs1)c1ccc(N2CCN(Cc3cc(C(=O)/C=C/c4cccs4)ccc3O)CC2)cc1 | inactive | > 37 µM | > 37 µM | 29.2 µM | > 37 µM |  |  |  |  |  |  |
| 2.7 µM | COc1cc(C(=O)/C=C/c2cccs2)cc(CN2CCN(c3ccc(C(=O)/C=C/c4cccs4)cc3)CC2)c1O | inactive |  |  |  |  | inactive | inactive | inactive | inactive |  |  |
| 2.4 µM | Cc1ccc(/C=C/C(=O)c2ccc(N3CCN(Cc4cc(C(=O)/C=C/c5ccc(C)o5)ccc4O)CC3)cc2)o1 | inactive |  |  |  |  | inactive | inactive | inactive | inactive |  |  |
| 10.9 µM | COc1cc(C(=O)/C=C/c2ccccc2Cl)cc(CN2CCN(c3ccc(C(=O)/C=C/c4ccccc4Cl)cc3)CC2)c1O | inactive |  |  |  |  | inactive | inactive | inactive | inactive |  |  |
| 3.1 µM | COc1cc(C(=O)/C=C/c2sccc2C)cc(CN2CCN(c3ccc(C(=O)/C=C/c4sccc4C)cc3)CC2)c1O | inactive |  |  |  |  | inactive | inactive | inactive | inactive |  |  |
| 2.8 µM | O=C(/C=C/c1ccccc1)c1ccc(N2CCN(Cc3cc(C(=O)/C=C/c4ccccc4)ccc3O)CC2)cc1 | inactive |  |  |  |  | inactive | inactive | inactive | inactive |  |  |
| 1.2 µM | Cn1cccc1/C=C/C(=O)c1ccc(N2CCN(Cc3cc(C(=O)/C=C/c4cccn4C)ccc3O)CC2)cc1 | inactive |  |  |  |  | inactive | inactive | inactive | inactive |  |  |
| 25.7 µM | O=C(/C=C/c1ccc(Cl)cc1Cl)c1ccc(N2CCN(Cc3cc(C(=O)/C=C/c4ccc(Cl)cc4Cl)ccc3O)CC2)cc1 | inactive |  |  |  |  | inactive | inactive | inactive | inactive |  |  |
| 6.6 µM | CC(=O)c1ccc(N2CCN(Cc3cc(C(C)=O)ccc3O)CC2)cc1 | inactive |  |  |  |  | inactive | inactive | inactive | inactive |  |  |
| 1.4 µM | O=C(/C=C/c1ccccn1)c1ccc(N2CCN(Cc3cc(C(=O)/C=C/c4ccccn4)ccc3O)CC2)cc1 | inactive | 1.26 µM | 1.23 µM | 1.25 µM | 1.08 µM |  |  |  |  |  |  |
| 0.3 µM | O=C(/C=C/c1cccnc1)c1ccc(N2CCN(Cc3cc(C(=O)/C=C/c4cccnc4)ccc3O)CC2)cc1 | inactive | 1.4 µM | 1.66 µM | 2.19 µM | 1.47 µM |  |  |  |  | Active | Active |
|  | CC(=O)O[C@H]1C(=O)[C@@]2(C)[C@H]([C@H](OC(=O)c3ccccc3)[C@]3(O)C[C@H](OC(=O)[C@H](O)[C@@H](NC(=O)c4ccccc4)c4ccccc4)C(C)=C1C3(C)C)[C@]1(OC(C)=O)CO[C@@H]1C[C@@H]2O [PACLITAXEL] |  | > 0.1 µM | 0.00516 µM | 0.00523 µM | 0.0076 µM |  |  |  |  |  |  |
| 30.5 µM | O=C(/C=C/c1ccccc1Cl)c1ccc(N2CCN(Cc3cc(C(=O)/C=C/c4ccccc4Cl)ccc3O)CC2)cc1 | inactive |  |  |  |  | inactive | inactive | inactive | inactive |  |  |
| 1.7 µM | O=C(/C=C/c1ccco1)c1ccc(N2CCN(Cc3cc(C(=O)/C=C/c4ccco4)ccc3O)CC2)cc1 | inactive |  |  |  |  | inactive | inactive | inactive | inactive |  |  |
| 2.1 µM | O=C(/C=C/c1ccc2c(c1)OCO2)c1ccc(N2CCN(Cc3cc(C(=O)/C=C/c4ccc5c(c4)OCO5)ccc3O)CC2)cc1 | inactive |  |  |  |  | inactive | inactive | inactive | inactive |  |  |

| Structure (SMILES) | IC50 [4] | inhibition [1] | GI50 [2] | GI50 [3] | GI50 [5] | GI50 [6] | Activity [7] | Activity [8] | Activity [9] | Activity [10] | inhibition [11] | inhibition [12] |
| --- | --- | --- | --- | --- | --- | --- | --- | --- | --- | --- | --- | --- |
| COC(=O)[C@@H](N)CCCNC(=N)N[N+](=O)[O-] [L-NAME] | 18.9 µM |  |  |  |  |  |  |  |  |  |  |  |
